Source: ChEMBL document CHEMBL4325842, “Design, synthesis, and biological evaluation of novel aminopyrimidinylisoindolines as AXL kinase inhibitors” (Bioorg Med Chem Lett, 2018)

Key:
[1] = target: ALK tyrosine kinase receptor (Homo sapiens) (UniProt Q9UM73); assay: Inhibition of human ALK at 10 uM using poly[Glu:Tyr] (4:1) as substrate by [gamma-33P]-ATP assay relative to control
Method in brief: (§1)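 Commercial kinase panel screen at a single concentration of 10 μM. % inhibition was calculated as 100 minus % activity.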

[2] = target: Aurora kinase A (Homo sapiens) (UniProt O14965); assay: Inhibition of human AuroraA at 10 uM using [H-LRRASLG] as substrate by [gamma-33P]-ATP assay relative to control; method in brief: as §1
Chain of Aurora kinase A (Homo sapiens) (O14965 whole entry): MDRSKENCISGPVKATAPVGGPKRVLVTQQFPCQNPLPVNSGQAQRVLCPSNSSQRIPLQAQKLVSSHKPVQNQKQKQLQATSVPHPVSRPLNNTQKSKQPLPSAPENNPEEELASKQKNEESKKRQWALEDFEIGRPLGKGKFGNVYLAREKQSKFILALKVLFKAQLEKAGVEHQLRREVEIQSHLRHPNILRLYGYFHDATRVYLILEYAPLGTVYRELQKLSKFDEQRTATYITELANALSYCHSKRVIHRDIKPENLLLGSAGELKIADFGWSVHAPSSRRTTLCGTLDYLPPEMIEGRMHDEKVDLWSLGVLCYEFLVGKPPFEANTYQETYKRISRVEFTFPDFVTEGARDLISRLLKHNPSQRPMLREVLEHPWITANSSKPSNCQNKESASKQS

[3] = target: Mast/stem cell growth factor receptor Kit (Homo sapiens) (UniProt P10721); assay: Inhibition of human c-KIT at 10 uM using poly[Glu:Tyr] (4:1) as substrate by [gamma-33P]-ATP assay relative to control
Chain of Mast/stem cell growth factor receptor Kit (Homo sapiens) (P10721 whole entry): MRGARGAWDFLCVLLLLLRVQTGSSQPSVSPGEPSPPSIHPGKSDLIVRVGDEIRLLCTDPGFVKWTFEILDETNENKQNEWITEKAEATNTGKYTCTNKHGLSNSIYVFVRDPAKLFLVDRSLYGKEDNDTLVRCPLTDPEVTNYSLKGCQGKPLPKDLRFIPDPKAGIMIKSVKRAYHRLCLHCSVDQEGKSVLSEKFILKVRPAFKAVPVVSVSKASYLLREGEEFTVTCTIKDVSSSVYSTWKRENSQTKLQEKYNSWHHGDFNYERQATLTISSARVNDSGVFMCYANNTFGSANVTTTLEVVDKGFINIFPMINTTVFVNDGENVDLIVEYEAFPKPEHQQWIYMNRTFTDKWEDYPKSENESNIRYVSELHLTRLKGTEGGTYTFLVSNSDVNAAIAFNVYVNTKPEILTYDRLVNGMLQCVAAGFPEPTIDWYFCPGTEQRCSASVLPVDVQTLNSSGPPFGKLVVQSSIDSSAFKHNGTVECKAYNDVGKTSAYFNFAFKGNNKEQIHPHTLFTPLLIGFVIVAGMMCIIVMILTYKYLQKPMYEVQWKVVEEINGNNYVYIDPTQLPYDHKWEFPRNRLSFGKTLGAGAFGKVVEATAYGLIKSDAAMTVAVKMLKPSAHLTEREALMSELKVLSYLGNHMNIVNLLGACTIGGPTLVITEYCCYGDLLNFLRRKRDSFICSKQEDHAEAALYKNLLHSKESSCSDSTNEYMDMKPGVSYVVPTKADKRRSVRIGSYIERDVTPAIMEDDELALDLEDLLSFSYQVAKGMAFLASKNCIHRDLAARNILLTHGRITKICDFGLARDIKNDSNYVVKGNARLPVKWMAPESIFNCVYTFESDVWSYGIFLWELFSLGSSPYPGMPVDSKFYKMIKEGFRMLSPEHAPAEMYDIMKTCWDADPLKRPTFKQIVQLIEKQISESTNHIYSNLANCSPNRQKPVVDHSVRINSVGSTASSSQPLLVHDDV
Method in brief: (§2)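 Kinase-panel profiling (50 oncogenic kinases) run by an outside contract service. The test compound was tested at a single concentration of 10 μM. Percent inhibition was calculated as 100 minus % remaining activity.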

[4] = target: Cyclin-dependent kinase 1/cyclin B1 (Homo sapiens) (UniProt P06493+P14635); assay: Inhibition of human CDK1/cyclinB at 10 uM using Histone H1 as substrate by [gamma-33P]-ATP assay relative to control; assay type: protein-complex assay; method in brief: as §1
Chain of Cyclin-dependent kinase 1/cyclin B1 (Homo sapiens) (P06493 whole entry, looked up): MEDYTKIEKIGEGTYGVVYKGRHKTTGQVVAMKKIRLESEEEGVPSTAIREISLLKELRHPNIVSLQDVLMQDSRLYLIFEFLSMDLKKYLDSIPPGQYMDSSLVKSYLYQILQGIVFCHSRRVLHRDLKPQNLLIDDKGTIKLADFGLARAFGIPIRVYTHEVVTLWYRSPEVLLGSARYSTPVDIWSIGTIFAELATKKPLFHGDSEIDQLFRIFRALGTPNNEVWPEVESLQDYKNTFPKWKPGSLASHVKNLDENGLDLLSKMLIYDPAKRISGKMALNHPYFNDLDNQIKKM
Chain of Cyclin-dependent kinase 1/cyclin B1 (Homo sapiens) (P14635 whole entry, looked up): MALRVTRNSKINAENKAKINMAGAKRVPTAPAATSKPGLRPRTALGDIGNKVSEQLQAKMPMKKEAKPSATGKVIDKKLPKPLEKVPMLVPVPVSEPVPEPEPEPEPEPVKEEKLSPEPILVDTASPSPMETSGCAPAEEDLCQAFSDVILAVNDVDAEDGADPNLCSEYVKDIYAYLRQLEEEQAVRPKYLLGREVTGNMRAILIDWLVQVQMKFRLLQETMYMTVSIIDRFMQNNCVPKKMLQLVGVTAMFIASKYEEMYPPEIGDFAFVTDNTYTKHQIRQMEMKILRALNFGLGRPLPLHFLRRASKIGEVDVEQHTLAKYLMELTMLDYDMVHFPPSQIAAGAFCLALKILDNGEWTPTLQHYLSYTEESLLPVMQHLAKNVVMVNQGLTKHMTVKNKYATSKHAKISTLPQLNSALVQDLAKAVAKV

[5] = target: Tyrosine-protein kinase Lyn (Homo sapiens) (UniProt P07948); assay: Inhibition of human LYN at 10 uM using poly[Glu:Tyr] (4:1) as substrate by [gamma-33P]-ATP assay relative to control; method in brief: as §1
[6] = target: Serine/threonine-protein kinase PAK 4 (Homo sapiens) (UniProt O96013); assay: Inhibition of human PAK4 at 10 uM using RRRLSFAEPG as substrate by [gamma-33P]-ATP assay relative to control; method in brief: as §2
[7] = target: Serine/threonine-protein kinase pim-1 (Homo sapiens) (UniProt P11309); assay: Inhibition of human PIM1 at 10 uM using KKRNRTLTK as substrate by [gamma-33P]-ATP assay relative to control; method in brief: as §2
Chain of Serine/threonine-protein kinase pim-1 (Homo sapiens) (P11309 whole entry, looked up): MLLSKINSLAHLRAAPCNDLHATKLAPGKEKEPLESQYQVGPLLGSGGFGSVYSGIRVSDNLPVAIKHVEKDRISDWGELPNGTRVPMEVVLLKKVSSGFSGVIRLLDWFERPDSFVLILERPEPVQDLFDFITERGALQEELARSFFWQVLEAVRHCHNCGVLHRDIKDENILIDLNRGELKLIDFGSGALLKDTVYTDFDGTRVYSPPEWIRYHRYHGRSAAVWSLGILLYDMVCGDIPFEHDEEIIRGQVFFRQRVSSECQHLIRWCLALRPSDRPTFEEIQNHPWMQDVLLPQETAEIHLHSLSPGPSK

[8] = target: Fibroblast growth factor receptor 1 (Homo sapiens) (UniProt P11362); assay: Inhibition of human FGFR1 at 10 uM using KKKSPGEYVNIEFG as substrate by [gamma-33P]-ATP assay relative to control; method in brief: as §1
[9] = target: Homeodomain-interacting protein kinase 1 (Homo sapiens) (UniProt Q86Z02); assay: Inhibition of human HIPK1 at 10 uM using MBP as substrate by [gamma-33P]-ATP assay relative to control; method in brief: as §1
[10] = target: Inhibitor of nuclear factor kappa-B kinase subunit alpha (Homo sapiens) (UniProt O15111); assay: Inhibition of human IKKalpha at 10 uM using KKKKERLLDDRHDSGLDSMKDEE as substrate by [gamma-33P]-ATP assay relative to control; method in brief: as §1
[11] = target: Protein kinase C alpha type (Homo sapiens) (UniProt P17252); assay: Inhibition of human PKCalpha at 10 uM using ERMRPRKRQGSVRRRV as substrate by [gamma-33P]-ATP assay relative to control; method in brief: as §2
[12] = target: Proto-oncogene tyrosine-protein kinase receptor Ret (Homo sapiens) (UniProt P07949); assay: Inhibition of human RET at 10 uM using MEK1 (K97R) as substrate by [gamma-33P]-ATP assay relative to control; method in brief: as §2
[13] = target: Proto-oncogene tyrosine-protein kinase ROS (Homo sapiens) (UniProt P08922); assay: Inhibition of human ROS at 10 uM using KKKSPGEYVNIEFG as substrate by [gamma-33P]-ATP assay relative to control; method in brief: as §2
[14] = target: Tyrosine-protein kinase SYK (Homo sapiens, UniProt P43405); assay: Inhibition of human SYK at 10 uM using poly[Glu:Tyr] (4:1) as substrate by [gamma-33P]-ATP assay relative to control; method in brief: as §2
[15] = target: Tyrosine-protein kinase receptor TYRO3 (Homo sapiens) (UniProt Q06418); assay: Inhibition of human TYRO3 at 10 uM using poly[Glu:Tyr] (4:1) as substrate by [gamma-33P]-ATP assay relative to control; method in brief: as §2
Chain of Tyrosine-protein kinase receptor TYRO3 (Homo sapiens) (Q06418 whole entry): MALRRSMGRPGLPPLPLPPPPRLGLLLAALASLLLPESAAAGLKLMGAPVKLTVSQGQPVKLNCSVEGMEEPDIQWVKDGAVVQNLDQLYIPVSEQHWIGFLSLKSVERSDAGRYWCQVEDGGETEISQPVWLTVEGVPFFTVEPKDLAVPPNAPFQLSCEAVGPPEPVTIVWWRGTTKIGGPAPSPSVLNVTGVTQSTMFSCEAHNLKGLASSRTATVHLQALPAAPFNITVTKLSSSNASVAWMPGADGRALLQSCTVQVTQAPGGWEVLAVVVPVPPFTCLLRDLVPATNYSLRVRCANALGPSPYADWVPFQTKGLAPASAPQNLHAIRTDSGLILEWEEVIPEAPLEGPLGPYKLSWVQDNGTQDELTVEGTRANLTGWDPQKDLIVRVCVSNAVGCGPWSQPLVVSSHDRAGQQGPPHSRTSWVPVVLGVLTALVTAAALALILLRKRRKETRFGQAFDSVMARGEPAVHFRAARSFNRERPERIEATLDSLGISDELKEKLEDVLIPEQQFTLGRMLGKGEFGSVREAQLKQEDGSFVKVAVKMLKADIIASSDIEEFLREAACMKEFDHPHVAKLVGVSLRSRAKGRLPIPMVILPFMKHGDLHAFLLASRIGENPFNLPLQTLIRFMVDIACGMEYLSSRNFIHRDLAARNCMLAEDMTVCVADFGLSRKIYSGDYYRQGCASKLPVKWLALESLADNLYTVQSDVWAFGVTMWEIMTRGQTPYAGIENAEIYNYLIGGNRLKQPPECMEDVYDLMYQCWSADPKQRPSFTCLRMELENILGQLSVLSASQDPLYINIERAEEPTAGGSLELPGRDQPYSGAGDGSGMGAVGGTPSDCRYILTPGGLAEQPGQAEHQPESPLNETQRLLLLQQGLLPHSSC

[16] = target: Tyrosine-protein kinase Yes (Homo sapiens) (UniProt P07947); assay: Inhibition of human YES at 10 uM using poly[Glu:Tyr] (4:1) as substrate by [gamma-33P]-ATP assay relative to control; method in brief: as §2
[17] = target: T1, Tyrosine-protein kinase receptor UFO (Homo sapiens, UniProt P30530); assay: Inhibition of human AXL using EAIYAAPFAKKK as substrate by [gamma-33P]-ATP assay
T1 sequence (P30530 whole entry): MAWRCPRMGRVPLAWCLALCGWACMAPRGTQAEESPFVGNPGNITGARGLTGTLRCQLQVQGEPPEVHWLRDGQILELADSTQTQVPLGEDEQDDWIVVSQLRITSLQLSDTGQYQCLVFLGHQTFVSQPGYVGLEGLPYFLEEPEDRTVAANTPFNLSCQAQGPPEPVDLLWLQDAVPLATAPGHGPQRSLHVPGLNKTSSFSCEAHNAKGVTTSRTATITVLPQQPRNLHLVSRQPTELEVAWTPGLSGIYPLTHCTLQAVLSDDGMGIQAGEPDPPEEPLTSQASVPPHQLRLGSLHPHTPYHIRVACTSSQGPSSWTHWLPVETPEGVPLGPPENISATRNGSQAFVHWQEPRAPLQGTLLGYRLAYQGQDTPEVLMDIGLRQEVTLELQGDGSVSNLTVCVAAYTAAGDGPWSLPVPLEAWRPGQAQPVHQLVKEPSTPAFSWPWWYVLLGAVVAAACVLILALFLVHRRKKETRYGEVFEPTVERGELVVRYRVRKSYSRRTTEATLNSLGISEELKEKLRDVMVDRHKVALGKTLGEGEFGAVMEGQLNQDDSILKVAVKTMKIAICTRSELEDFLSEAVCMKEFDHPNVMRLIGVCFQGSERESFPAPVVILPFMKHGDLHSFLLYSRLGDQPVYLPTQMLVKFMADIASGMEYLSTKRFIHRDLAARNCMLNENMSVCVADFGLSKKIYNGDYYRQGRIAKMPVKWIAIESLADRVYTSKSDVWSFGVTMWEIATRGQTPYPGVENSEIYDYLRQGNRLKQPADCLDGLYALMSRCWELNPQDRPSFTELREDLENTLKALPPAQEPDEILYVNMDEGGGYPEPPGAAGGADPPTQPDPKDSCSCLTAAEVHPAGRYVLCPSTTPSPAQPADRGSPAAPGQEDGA

[18] = target: Receptor-type tyrosine-protein kinase FLT3 (Homo sapiens, UniProt P36888); assay: Inhibition of human FLT3 using EAIYAAPFAKKK as substrate by [gamma-33P]-ATP assay
MDA-MB-231 = assay: Antiproliferative activity against human MDA-MB-231 cells after 2 days by spectrophotometric analysis; assay type: functional; conditions: MDA-MB-231, 48 h
HCC78 = assay: Antiproliferative activity against human HCC78 cells after 2 days by spectrophotometric analysis; assay type: functional; conditions: HCC78, 48 h
A-375 = assay: Antiproliferative activity against human A375 cells after 2 days by spectrophotometric analysis; assay type: functional; conditions: A-375, 48 h

Chain of ALK tyrosine kinase receptor (Homo sapiens) (Q9UM73 19-1620 limits assumed): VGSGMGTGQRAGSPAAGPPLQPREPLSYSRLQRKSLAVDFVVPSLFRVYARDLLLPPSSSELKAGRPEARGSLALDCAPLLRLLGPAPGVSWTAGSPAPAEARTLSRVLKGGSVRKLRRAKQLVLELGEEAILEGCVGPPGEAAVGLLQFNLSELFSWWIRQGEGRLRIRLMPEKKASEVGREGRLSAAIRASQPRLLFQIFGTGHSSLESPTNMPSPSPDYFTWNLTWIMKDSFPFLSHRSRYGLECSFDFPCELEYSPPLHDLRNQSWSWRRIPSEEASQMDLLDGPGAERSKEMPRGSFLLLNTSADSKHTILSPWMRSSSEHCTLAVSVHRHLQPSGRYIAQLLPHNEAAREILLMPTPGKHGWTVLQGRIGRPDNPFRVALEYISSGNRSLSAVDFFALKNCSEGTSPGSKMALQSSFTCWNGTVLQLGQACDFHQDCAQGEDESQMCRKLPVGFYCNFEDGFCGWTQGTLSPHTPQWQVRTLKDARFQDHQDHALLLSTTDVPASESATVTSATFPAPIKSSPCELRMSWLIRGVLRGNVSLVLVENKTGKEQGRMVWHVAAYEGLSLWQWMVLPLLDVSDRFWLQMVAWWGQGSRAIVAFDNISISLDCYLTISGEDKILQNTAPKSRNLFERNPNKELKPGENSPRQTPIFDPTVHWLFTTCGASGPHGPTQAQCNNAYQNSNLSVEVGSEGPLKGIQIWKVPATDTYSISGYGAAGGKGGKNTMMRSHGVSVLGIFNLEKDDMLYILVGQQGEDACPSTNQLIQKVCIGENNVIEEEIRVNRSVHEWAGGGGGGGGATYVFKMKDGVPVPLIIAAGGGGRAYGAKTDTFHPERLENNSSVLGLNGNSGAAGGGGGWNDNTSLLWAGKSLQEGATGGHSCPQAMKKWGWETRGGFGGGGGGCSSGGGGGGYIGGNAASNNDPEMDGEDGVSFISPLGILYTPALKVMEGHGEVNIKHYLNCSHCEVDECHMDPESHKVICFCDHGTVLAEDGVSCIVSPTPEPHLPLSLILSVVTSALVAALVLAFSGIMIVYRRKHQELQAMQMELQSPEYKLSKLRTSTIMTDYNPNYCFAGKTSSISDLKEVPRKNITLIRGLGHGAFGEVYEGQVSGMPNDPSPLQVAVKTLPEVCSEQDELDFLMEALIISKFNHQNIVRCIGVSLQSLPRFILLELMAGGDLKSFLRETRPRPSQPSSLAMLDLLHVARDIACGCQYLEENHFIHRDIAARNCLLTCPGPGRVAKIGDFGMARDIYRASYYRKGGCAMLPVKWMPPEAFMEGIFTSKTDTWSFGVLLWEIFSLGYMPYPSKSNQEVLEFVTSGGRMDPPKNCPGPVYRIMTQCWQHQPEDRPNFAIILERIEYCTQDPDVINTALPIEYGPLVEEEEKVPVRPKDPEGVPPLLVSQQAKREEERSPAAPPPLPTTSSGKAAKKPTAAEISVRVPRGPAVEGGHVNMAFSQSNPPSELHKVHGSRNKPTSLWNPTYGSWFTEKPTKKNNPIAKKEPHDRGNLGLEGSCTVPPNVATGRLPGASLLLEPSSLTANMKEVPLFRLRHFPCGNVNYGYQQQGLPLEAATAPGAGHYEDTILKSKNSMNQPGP

inhibition [1]: 71.3%
inhibition [2]: 95.3%
inhibition [3]: 17.8%
inhibition [4]: 20.5%
inhibition [5]: 69.1%
inhibition [6]: 16.2%
inhibition [7]: 9.8%
inhibition [8]: 26%
inhibition [9]: 83.8%
inhibition [10]: 14.1%
inhibition [11]: 19.3%
inhibition [12]: 85.2%
inhibition [13]: 92.2%
inhibition [14]: 95.3%
inhibition [15]: 87.7%
inhibition [16]: 90.5%
IC50 [17]: < 0.0005 µM
IC50 [18]: 0.0046 µM
GI50 (MDA-MB-231): 0.5 µM
GI50 (HCC78): 5.2 µM
GI50 (A-375): 1 µM
SMILES: CC(=O)N1CCN(c2ccc(Nc3ncc(C(F)(F)F)c(N4Cc5cccc(N(C)S(C)(=O)=O)c5C4)n3)cc2)CC1
